# Results pooled from the literature.
# RET: Proto-oncogene tyrosine-protein kinase receptor Ret (RET, Homo sapiens, UniProt P07949)
# RET M918T: Proto-oncogene tyrosine-protein kinase receptor Ret (RET, Homo sapiens, UniProt P07949, M918T)
# RET V804L: Proto-oncogene tyrosine-protein kinase receptor Ret (RET, Homo sapiens, UniProt P07949, V804L)
# RET V804M: Proto-oncogene tyrosine-protein kinase receptor Ret (RET, Homo sapiens, UniProt P07949, V804M)
Structure (SMILES),target,test,setting,quantity,result
CC(C)(C)c1cc(C=C(C#N)C#N)cc(Br)c1O,RET,"enzyme activity, inhibitor",0.5 µM,remaining activity,98.2%
Cn1cc(-c2cccc(N3CCc4c(sc5c4CC(C)(C)C5)C3=O)c2CO)cc(Nc2ccncn2)c1=O,RET,"enzyme activity, inhibitor",1 µM,inhibition,14%
O=C(NCc1ncc(C(F)(F)F)cc1Cl)c1ccc2c(c1)C1(CCS(=O)(=O)CC1)[C@H](C1CC1)N2S(=O)(=O)c1ccc(F)cc1,RET M918T,"cell-free assay, competition with immobilised ligand",1 µM,remaining binding,96%
O=C1NC(=O)N(c2ccccc2)C(=O)C1=CNc1ccc2[nH]c(=O)[nH]c2c1,RET,"enzyme activity, inhibitor, radiometric",10 µM,remaining activity,90.6%
Nc1ncc(-c2nc(N3CCOCC3)nc(N3CCOCC3)n2)c(C(F)F)n1,RET V804L,"binding, competition with immobilised ligand",10 µM,remaining binding,88%
Cc1nn(C)cc1-c1nc2c(N3CCN(Cc4ccc(Cl)cc4)CC3)c(Cl)cnc2[nH]1,RET V804M,"binding, competition with immobilised ligand",1 µM,remaining binding,22%
C#Cc1n[nH]c2c(-c3cn(C(C)c4ccccn4)c(=O)[nH]c3=O)cc(F)cc12 (centres unmarked),RET,"enzyme activity, inhibitor",1 µM,inhibition,8.7%
N#CC1(c2ccccn2)CCN(Cc2cc(C(=O)O)c(=O)n3ccccc23)CC1,RET V804L,"cell-free assay, competition with immobilised ligand",1 µM,remaining binding,100%
O=C(Cn1cc(C=C2C(=O)NC(=O)NC2=O)c2ccccc21)Nc1ccccc1,RET,"enzyme activity, inhibitor, radiometric",10 µM,remaining activity,110%
C#Cc1n[nH]c2c(-c3cn([C@@H](C)c4ccccc4)c(=O)[nH]c3=O)cc(F)cc12,RET V804M,"enzyme activity, inhibitor",0.1 µM,inhibition,2.3%
Cn1cncc1[C@@](O)(COc1ccc(C#N)cc1-c1ccc(OC(F)(F)F)cc1)c1ccc(C#N)cc1,RET M918T,"cell-free assay, competition with immobilised ligand",1 µM,remaining binding,98%
